In ChEMBL document CHEMBL4715933, “Identification of Potent Reverse Indazole Inhibitors for HPK1” (ACS Med Chem Lett, 2021) one finds Ratio IC50 and IC50 data, which are given here for 21 compounds.

For test [1], the species on record is Homo sapiens. The test is described as follows: Selectivity ratio of IC50 for JAK2 (unknown origin) by ATP competitive binding assay to IC50 for N-terminal GST-tagged human recombinant HPK1 (1 to 346 residues ) expressed in baculovirus-infected Sf9 cells by HTRF lanthascreen binding assay. The gist of the method: (§1)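 Ratio of off-target kinase IC50 (JAK1, JAK2 or CDK2) to HPK1 IC50. The off-target kinase assays were run at ATP approximately equal to Km(ATP). HPK1 IC50 came from the tracer-displacement assay with tracer at approximately Kd(tracer).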

The species entered for test [2] is Homo sapiens. The test is described as follows: Selectivity ratio of IC50 for JAK1 (unknown origin) by ATP competitive binding assay to IC50 for N-terminal GST-tagged human recombinant HPK1 (1 to 346 residues ) expressed in baculovirus-infected Sf9 cells by HTRF lanthascreen binding assay. The gist of the method: as §1
The target in test [3] is Mitogen-activated protein kinase kinase kinase kinase 1 (Homo sapiens, UniProt Q92918). The test is described as follows: Displacement of Tracer 222 from N-terminal GST-tagged human recombinant HPK1 (1 to 346 residues ) expressed in baculovirus-infected Sf9 cells incubated for 1 hr by HTRF lanthascreen binding assay. A digest of the protocol: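 Binding (tracer-displacement) format run with tracer at a concentration approximately equal to its Kd; IC50 derived from displacement.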

Test [4] is filed under the species Homo sapiens. The test is described as follows: Selectivity ratio of IC50 for CDK2 (unknown origin) by ATP competitive binding assay to IC50 for N-terminal GST-tagged human recombinant HPK1 (1 to 346 residues ) expressed in baculovirus-infected Sf9 cells by HTRF lanthascreen binding assay. The gist of the method:
as §1

Sequence of Mitogen-activated protein kinase kinase kinase kinase 1 (Q92918 whole entry, the tested form may be a part): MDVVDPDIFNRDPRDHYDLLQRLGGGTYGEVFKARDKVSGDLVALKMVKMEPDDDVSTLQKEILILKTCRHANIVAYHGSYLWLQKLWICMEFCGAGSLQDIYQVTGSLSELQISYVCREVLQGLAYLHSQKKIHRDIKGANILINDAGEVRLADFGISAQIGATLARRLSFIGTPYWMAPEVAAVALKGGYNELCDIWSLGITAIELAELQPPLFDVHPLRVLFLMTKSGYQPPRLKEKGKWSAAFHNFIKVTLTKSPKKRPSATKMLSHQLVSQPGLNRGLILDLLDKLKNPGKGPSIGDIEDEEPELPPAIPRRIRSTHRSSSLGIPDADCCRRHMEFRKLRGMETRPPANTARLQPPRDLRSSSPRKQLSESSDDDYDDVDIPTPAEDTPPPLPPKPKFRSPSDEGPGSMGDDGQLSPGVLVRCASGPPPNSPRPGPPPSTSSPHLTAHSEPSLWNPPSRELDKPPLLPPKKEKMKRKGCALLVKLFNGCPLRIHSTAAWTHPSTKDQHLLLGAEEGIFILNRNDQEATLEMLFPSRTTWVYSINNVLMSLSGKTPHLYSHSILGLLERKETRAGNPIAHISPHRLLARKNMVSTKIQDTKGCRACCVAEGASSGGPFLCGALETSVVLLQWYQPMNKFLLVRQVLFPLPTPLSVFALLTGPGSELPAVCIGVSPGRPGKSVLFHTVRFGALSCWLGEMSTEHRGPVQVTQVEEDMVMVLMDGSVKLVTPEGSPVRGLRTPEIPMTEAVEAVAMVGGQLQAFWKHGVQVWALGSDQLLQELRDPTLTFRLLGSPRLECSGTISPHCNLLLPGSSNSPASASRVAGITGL

For `Cc1ccccc1-c1cc2c(cn1)cnn2-c1ccc(N2CCN(C)CC2)cc1`, the Ratio IC50 in the test filed under Homo sapiens [1] and in the test filed under Homo sapiens [2] was 24 throughout. Further, in test [3], the IC50 stood at 410 nM.
In the case of `COc1ccncc1-c1cc2c(cn1)cnn2-c1ccc(N2CCN(C)CC2)cc1`, the Ratio IC50 is 4 in the test filed under Homo sapiens [4], 83 in the test filed under Homo sapiens [1] and 83 in the test filed under Homo sapiens [2]. Moreover, in test [3], the 50% inhibitory concentration (IC50) is 120 nM.
Take `COC(=O)N1CCN(c2cccc(-n3ncc4cnc(-c5c(F)cccc5OC)cc43)n2)CC1`: the figures for the Ratio IC50 in the test listed under Homo sapiens [4], in the test filed under Homo sapiens [1] and in the test filed under Homo sapiens [2] were 11, 5 and 65, respectively. Further, in test [3], the IC50 worked out at 32 nM.
As to `COc1cccc(F)c1-c1cc2c(cn1)cnn2-c1cccc(N2CCCC2)n1`, the IC50 in test [3] worked out at 109 nM.
As to `COc1cccc(F)c1-c1cc2c(cn1)cnn2-c1ccccc1`, the Ratio IC50 in the test listed under Homo sapiens [1] and in the test listed under Homo sapiens [2] was 10 throughout. Besides, the IC50 in test [3] worked out at 1050 nM.
As for `Cc1cccc(C)c1-c1cc2c(cn1)cnn2-c1ccc(N2CCN(C)CC2)cc1`, the Ratio IC50 in the test listed under Homo sapiens [4], in the test listed under Homo sapiens [1] and in the test filed under Homo sapiens [2] was 35 each time. Further, the IC50 in test [3] was 284 nM.
On to `COc1cccc(F)c1-c1cc2c(cn1)cnn2-c1cccc(N2CCCCC2)n1`, for which the Ratio IC50 came out at 43 in the test listed under Homo sapiens [4], 26 in the test filed under Homo sapiens [1] and 252 in the test filed under Homo sapiens [2]. Besides, the IC50 in test [3] amounted to 40 nM.
On the same counts, the results for `COc1cccc(F)c1-c1cc2c(cn1)cnn2-c1cccc(N2CC(N)C2)n1` are 10, 24, 59 and 32 nM.
Turning to `COc1cccc(F)c1-c1cc2c(cn1)cnn2-c1cccc(N2CCN(C)CC2)c1`, the Ratio IC50 in the test listed under Homo sapiens [1] and in the test listed under Homo sapiens [2] was 25 each time. For the same compound, in test [3], the IC50 was determined as 408 nM.
For `COc1cccc(F)c1-c1cc2c(cn1)cnn2-c1ccc(N2CCOCC2)cc1`, the Ratio IC50 in the test filed under Homo sapiens [1] and in the test filed under Homo sapiens [2] was 99 in each case. For the same compound, the IC50 in test [3] amounted to 101 nM.
With `COc1cccc(F)c1-c1cc2c(cn1)cnn2-c1cccc(N)n1`, the IC50 in test [3] amounted to 518 nM.
In the case of `COc1cccc(-n2ncc3cnc(-c4c(F)cccc4OC)cc32)n1`, the Ratio IC50 worked out at 5 in the test filed under Homo sapiens [4], 21 in the test listed under Homo sapiens [1] and 97 in the test filed under Homo sapiens [2]. For the same compound, the IC50 in test [3] turned out to be 103 nM.
Take `Cc1cccc(F)c1-c1cc2c(cn1)cnn2-c1cnn(C)c1`: the IC50 in test [3] turned out to be 1090 nM.
In the case of `COc1cccc(F)c1-c1cc2c(cn1)cnn2-c1cccc(N2CCOCC2)n1`, the figures for the Ratio IC50 in the test filed under Homo sapiens [4], in the test listed under Homo sapiens [1] and in the test filed under Homo sapiens [2] were 12, 18 and 92, respectively. The IC50 in test [3] worked out at 34 nM.
As to `Cc1cccc(F)c1-c1ccc2cnn(-c3ccc(N4CCN(C)CC4)cc3)c2c1`, the IC50 in test [3] was 1470 nM.
Take `COc1cccc(F)c1-c1cc2c(cn1)cnn2-c1ccnc(N2CCN(C)CC2)c1`: the Ratio IC50 in the test listed under Homo sapiens [4] came to 167; in the test filed under Homo sapiens [1], 61; in the test filed under Homo sapiens [2], 167. Further, the half-maximal inhibitory concentration (IC50) in test [3] was 60 nM.
Regarding `CNC1CCN(c2cccc(-n3ncc4cnc(-c5c(F)cccc5OC)cc43)n2)CC1`, the values for the Ratio IC50 in the test filed under Homo sapiens [4], in the test listed under Homo sapiens [1] and in the test filed under Homo sapiens [2] were 8.5, 90 and 112, respectively. In test [3], the IC50 worked out at 17 nM.
On the same counts, the results for `Cc1cccc(F)c1-c1cc2c(cn1)cnn2-c1ccc(N2CCN(C)CC2)cc1` are 83, 83, 83 and 121 nM.
On the same counts, the results for `COc1cccc(F)c1-c1cc2c(cn1)cnn2-c1cccc(N2CCNCC2)n1` are 29, 204, 446 and 3.8 nM.
As to `COc1cccc(F)c1-c1cc2c(cn1)cnn2-c1cccc(N2CCCC2=O)n1`, in test [3], the IC50 turned out to be 213 nM.
For `CN1CCN(c2ccc(-n3ncc4cnc(-c5ccccc5)cc43)cc2)CC1`, the Ratio IC50 in the test filed under Homo sapiens [1] and in the test filed under Homo sapiens [2] was 12 throughout. Besides, the IC50 in test [3] came out at 826 nM.
